Measured values taken from ChEMBL document CHEMBL4602702, “Red-Emitting Dibenzodiazepinone Derivatives as Fluorescent Dualsteric Probes for the Muscarinic Acetylcholine M2 Receptor” (J Med Chem, 2020).
One block for each compound: values may come before it.

Assays:
[1] = target: T1, Muscarinic acetylcholine receptor M2 (Homo sapiens, UniProt P08172); experiment: (§1) Displacement of 4-(2-((1E,3E)-5-((E)-3,3-Dimethyl-1-(6-oxo-6-((2-(4-(4-(1-(2-oxo-2-(11-oxo-10,11-dihydro-5H-dibenzo[b,e][1,4]diazepin-5-yl)ethyl)piperidin-4-yl)butyl)piperazin-1-yl)ethyl)amino)hexyl)-5-sulfoindolin-2-ylidene)penta-1,3-dien-1-yl)-3,3-dimethyl-3H-indol-1-ium-1-yl)butane-1-sulfonate Bis(hydrotrifluoroacetate) fluorescent tracer from human muscarinic M2 receptor expressed in […] cells measured after 60 mins by Hoechst H33342 dye based confocal plate reader assay; assay type: cell-based
T1 sequence (P08172 whole entry): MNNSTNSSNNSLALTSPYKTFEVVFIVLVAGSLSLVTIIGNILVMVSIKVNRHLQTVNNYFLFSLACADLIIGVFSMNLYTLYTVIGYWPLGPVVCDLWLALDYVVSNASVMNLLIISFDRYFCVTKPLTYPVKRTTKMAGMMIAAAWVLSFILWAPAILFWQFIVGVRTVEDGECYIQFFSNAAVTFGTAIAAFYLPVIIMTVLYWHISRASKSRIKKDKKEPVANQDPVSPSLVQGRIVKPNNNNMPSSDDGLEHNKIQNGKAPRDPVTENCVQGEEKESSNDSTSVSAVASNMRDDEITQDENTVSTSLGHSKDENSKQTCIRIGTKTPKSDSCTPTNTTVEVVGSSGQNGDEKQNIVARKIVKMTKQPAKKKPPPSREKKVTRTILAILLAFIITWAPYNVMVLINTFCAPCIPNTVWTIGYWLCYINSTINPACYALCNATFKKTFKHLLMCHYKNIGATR

[2] = target: T1, Muscarinic acetylcholine receptor M2; experiment: (§2) Displacement of 4-(2-((1E,3E)-5-((E)-3,3-Dimethyl-1-(6-oxo-6-((2-(3-(1-(4-(1-(2-oxo-2-(11-oxo-10,11-dihydro-5H-dibenzo[b,e][1,4]diazepin-5-yl)ethyl)piperidin-4-yl)butyl)-1H-imidazol-4-yl)propanamido)ethyl)-amino)hexyl)-5-sulfoindolin-2-ylidene)penta-1,3-dien-1-yl)-3,3-dimethyl-3H-indol-1-ium-1-yl)butane-1-sulfonateHydrotrifluoroacetate fluorescent tracer from human muscarinic M2 receptor expressed in […] cells measured after 60 mins by Hoechst H33342 dye based confocal plate reader assay; assay type: cell-based
[3] = target: T1, Muscarinic acetylcholine receptor M2; experiment: (§3) Displacement of 4-(2-((1E,3E)-5-((E)-1-(6-((3,5-Bis((2-(3-(1-(4-(1-(2-oxo-2-(11-oxo-10,11-dihydro-5H-dibenzo[b,e][1,4]diazepin-5-yl)ethyl)piperidin-4-yl)butyl)-1H-imidazol-4-yl)propanamido)ethyl)carbamoyl)benzyl)amino)-6-oxohexyl)-3,3-dimethyl-5-sulfoindolin-2-ylidene)penta-1,3-dien-1-yl)-3,3-dimethyl-3H-indol-1-ium-1-yl)butane-1-sulfonate Tris(hydrotrifluoroacetate) fluorescent tracer from human muscarinic M2 receptor expressed in […] cells measured after 60 mins by Hoechst H33342 dye based confocal plate reader assay; assay type: cell-based
[4] = target: Muscarinic acetylcholine receptor M2 (Homo sapiens) (UniProt P08172); experiment: Displacement of [3H]-UR-SK259 human muscarinic M2 receptor
[5] = target: T1, Muscarinic acetylcholine receptor M2; experiment: as §1, with “cells” for “cells measured after 60 mins”, “competition binding” for “Hoechst H33342 dye based confocal plate reader”; assay type: cell-based; details: read-out: pA2 (converted)
Outline: (§4)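 High-content imaging competition binding at intact CHO-hM2R cells against fluorescent tracer at 10 nM. Separately, flow cytometry competition with the fluorescent tracer at 1 nM at live cells. Four-parameter logistic fits; mean ± SEM of at least two experiments in duplicate.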

[6] = target: T1, Muscarinic acetylcholine receptor M2; experiment: as §2, with “cells” for “cells measured after 60 mins”, “competition binding” for “Hoechst H33342 dye based confocal plate reader”; assay type: cell-based; details: read-out: pA2 (converted); outline: as §4
[7] = target: T1, Muscarinic acetylcholine receptor M2; experiment: as §3, with “cells” for “cells measured after 60 mins”, “competition binding” for “Hoechst H33342 dye based confocal plate reader”; assay type: cell-based; details: read-out: pA2 (converted); outline: as §4
[8] = target: T1, Muscarinic acetylcholine receptor M2; experiment: as §1, with “cells” for “cells measured after 60 mins”, “FACSCalibur flow cytometry” for “Hoechst H33342 dye based confocal plate reader assay”; assay type: cell-based
[9] = target: T2, Muscarinic acetylcholine receptor M1 (Homo sapiens, UniProt P11229); experiment: Displacement of [3H]-QNB from truncated EGFP-fused human muscarinic M1 receptor expressed in HEK293 cells by […]; assay type: cell-based
T2 sequence (P11229 whole entry): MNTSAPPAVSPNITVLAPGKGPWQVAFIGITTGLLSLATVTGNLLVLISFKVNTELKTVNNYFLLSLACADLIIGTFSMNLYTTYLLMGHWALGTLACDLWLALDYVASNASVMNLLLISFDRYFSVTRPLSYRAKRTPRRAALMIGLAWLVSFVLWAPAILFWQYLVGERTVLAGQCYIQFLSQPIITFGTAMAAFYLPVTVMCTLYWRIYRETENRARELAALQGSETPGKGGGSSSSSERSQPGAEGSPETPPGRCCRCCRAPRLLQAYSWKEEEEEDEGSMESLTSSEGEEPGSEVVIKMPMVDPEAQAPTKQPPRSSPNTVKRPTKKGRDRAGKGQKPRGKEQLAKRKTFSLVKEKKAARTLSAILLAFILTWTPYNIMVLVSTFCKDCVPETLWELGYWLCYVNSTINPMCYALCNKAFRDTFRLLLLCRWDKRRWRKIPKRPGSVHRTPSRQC

[10] = target: T3, Muscarinic acetylcholine receptor M1 (Homo sapiens) (UniProt P11229); experiment: Displacement of [3H]-NMS from human muscarinic M1 receptor expressed in CHO cells by scintillation counting method; assay type: cell-based
T3 sequence (whole entry): T2 sequence (P11229 whole entry)

[11] = target: T4, Muscarinic acetylcholine receptor M2 (Homo sapiens) (UniProt P08172); experiment: Displacement of [3h]-NMS from human muscarinic M2 receptor expressed in CHO cells by radioligand binding assay; assay type: cell-based
T4 sequence (whole entry): T1 sequence (P08172 whole entry)

Compound: O=C1CCCN1CC#CCN1CCCC1 [OXOTREMORINE]
Ki [1]: 851 nM
Ki [2]: 1020 nM
Ki [3]: 1780 nM

Compound: C[N+](C)(CCCCCC[N+](C)(C)CCCN1C(=O)c2ccccc2C1=O)CCCN1C(=O)c2ccccc2C1=O
Kb [5]: 148 nM
Kb [6]: 457 nM
Kb [7]: 200 nM
Ki [8]: 407 nM
Ki [1]: 1410 nM
Ki [2]: 646 nM
Ki [3]: 851 nM

Results, then the compound that gave them:

Kd [4]: 0.813 nM
Compound: CCC(=O)NCc1cc(C(=O)NCCN2CCC(N3CCC(n4c(=O)[nH]c5ccccc54)CC3)CC2)cc(C(=O)NCCN2CCN(CCCCC3CCN(CC(=O)N4c5ccccc5NC(=O)c5ccccc54)CC3)CC2)c1

Ki [9]: 8.91 nM
Compound: O=C(CCC1=[N+]2C(=Cc3ccc(-c4cccs4)n3[B-]2(F)F)C=C1)NCCOCCOCCOCCOCCOCCOCCCN1CCN(CC(=O)N2c3ccccc3C(=O)Nc3cccnc32)CC1

pK [10]: 10.5
pK [11]: 10.3
Compound: Cc1scc2c1N(C(=O)CN1CCN(CCCCCCCCCCNC(=O)Cc3ccc4c(c3)C(C)(C)C3=C5C=C6C7=[N+](CCC6OC5CCN34)c3ccc(S(=O)(=O)[O-])cc3C7(C)C)CC1)c1ccccc1NC2=O (centres undefined)
